Results on eight compounds are retold here after ChEMBL document CHEMBL3120138, “Glucocorticoid receptor modulators informed by crystallography lead to a new rationale for receptor selectivity, function, and implications for structure-based design” (J Med Chem, 2014).

Test [1] addresses T1, Glucocorticoid receptor (Homo sapiens, UniProt P04150).
T1 sequence (P04150 whole entry): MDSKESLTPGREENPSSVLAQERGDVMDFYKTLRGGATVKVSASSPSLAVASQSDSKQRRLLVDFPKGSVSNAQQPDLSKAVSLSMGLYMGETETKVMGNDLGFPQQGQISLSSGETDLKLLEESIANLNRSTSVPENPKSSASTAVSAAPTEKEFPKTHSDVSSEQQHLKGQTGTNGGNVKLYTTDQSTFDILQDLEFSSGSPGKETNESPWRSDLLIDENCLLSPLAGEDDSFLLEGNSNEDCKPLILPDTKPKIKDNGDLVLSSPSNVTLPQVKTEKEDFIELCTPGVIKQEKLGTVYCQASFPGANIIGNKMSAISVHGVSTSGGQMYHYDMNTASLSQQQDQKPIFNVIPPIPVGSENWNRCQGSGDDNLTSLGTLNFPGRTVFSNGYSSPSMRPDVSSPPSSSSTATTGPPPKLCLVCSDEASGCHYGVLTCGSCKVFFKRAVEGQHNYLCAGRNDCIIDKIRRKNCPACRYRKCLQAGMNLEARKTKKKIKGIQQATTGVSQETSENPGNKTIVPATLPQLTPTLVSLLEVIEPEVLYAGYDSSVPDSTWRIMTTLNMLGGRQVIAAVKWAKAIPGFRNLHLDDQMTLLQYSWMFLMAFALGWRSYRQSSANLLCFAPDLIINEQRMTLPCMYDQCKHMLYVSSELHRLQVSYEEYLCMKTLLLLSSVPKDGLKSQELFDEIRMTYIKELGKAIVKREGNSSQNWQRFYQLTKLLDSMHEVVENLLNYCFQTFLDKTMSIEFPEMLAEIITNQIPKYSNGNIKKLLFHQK
Put plainly: Displacement of [3H]-dexamethasone from human glucocorticoid receptor expressed in HEK293 cells. In kind it is cell-based. For orientation: Loss of bound radioactivity is the signal in a displacement assay; it reports binding, not function.

Test [2] addresses T2, Progesterone receptor (Homo sapiens, UniProt P06401).
T2 sequence (P06401 whole entry): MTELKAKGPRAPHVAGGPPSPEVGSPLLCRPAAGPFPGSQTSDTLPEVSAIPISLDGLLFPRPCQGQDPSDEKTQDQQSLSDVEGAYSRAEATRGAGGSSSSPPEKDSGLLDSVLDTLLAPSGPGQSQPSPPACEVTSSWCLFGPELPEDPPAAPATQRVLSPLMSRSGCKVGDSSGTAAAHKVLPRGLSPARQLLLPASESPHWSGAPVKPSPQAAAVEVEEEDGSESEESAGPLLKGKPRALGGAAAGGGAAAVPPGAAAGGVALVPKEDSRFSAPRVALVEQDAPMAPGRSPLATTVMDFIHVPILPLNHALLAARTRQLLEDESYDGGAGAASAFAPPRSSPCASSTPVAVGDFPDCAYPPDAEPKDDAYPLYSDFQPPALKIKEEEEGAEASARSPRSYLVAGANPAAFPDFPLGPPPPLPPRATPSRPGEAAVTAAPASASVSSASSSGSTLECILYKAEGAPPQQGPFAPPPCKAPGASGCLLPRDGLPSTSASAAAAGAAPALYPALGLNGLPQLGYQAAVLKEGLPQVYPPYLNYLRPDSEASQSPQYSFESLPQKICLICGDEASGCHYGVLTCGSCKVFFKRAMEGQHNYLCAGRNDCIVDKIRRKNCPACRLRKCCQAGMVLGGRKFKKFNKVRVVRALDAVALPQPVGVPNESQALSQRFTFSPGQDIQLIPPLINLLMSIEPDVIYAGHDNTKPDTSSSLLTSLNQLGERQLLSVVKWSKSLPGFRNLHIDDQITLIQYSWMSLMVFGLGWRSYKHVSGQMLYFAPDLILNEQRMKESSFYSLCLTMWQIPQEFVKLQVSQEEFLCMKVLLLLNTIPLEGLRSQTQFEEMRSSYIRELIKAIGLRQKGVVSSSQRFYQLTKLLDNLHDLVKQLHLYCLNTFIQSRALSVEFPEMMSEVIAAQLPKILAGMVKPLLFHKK
Put plainly: Displacement of [3H]-methyltrienolone from human progesterone receptor expressed in HEK293 cells. The class given is cell-based. The essentials: (§1)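 Competition binding used lysates of HEK293 cells overexpressing the human receptor. The tracer was ³H-aldosterone for MR and ³H-methyltrienolone for PR. Competitor was tested from 0.01 nM to 10 μM. IC50 was converted to Ki by Cheng–Prusoff. Values are means of at least three experiments, each run in triplicate.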

Test [3] is described as follows: Antiinflammatory activity in human CCD-39SK cells assessed as inhibition of IL-1beta-induced IL-6 production incubated for 60 mins prior to IL-1beta induction measured after 24 hrs. The class given is functional, cell-based. The essentials: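 CCD-39SK fibroblasts (20 000/well) were grown in MEM with 2% charcoal/dextran-treated FBS. Cells were pretreated with compound for 60 min, then stimulated with rhIL-1β (1 ng/mL final) for 24 h at 37 °C. IL-6 in clarified supernatant was measured. […] Ten-point half-log dilutions were used, each in triplicate.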

In test [4] the target is T3, Glucocorticoid receptor (Homo sapiens) (UniProt P04150).
T3 sequence (whole entry): T1 sequence (P04150 whole entry)
The experiment in a line: Transactivation of human glucocorticoid receptor expressed in HEK293 cells at 10 uM after 24 hrs by luciferase reporter gene assay relative to control. The class given is cell-based. The procedure, abridged:
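HEK293 cells were transfected in DMEM with 5% charcoal-stripped FBS, using a CMV-hGR plasmid and a luciferase reporter driven by 2×GRE plus the TK promoter. After overnight incubation, cells were replated and exposed to compound for 24 h, then lysed for luciferase readout.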
(In general: In a reporter assay the amount or activity of a reporter protein is the signal.)

Test [5] deals with T4, Mineralocorticoid receptor (Homo sapiens, UniProt P08235).
T4 sequence (P08235 whole entry): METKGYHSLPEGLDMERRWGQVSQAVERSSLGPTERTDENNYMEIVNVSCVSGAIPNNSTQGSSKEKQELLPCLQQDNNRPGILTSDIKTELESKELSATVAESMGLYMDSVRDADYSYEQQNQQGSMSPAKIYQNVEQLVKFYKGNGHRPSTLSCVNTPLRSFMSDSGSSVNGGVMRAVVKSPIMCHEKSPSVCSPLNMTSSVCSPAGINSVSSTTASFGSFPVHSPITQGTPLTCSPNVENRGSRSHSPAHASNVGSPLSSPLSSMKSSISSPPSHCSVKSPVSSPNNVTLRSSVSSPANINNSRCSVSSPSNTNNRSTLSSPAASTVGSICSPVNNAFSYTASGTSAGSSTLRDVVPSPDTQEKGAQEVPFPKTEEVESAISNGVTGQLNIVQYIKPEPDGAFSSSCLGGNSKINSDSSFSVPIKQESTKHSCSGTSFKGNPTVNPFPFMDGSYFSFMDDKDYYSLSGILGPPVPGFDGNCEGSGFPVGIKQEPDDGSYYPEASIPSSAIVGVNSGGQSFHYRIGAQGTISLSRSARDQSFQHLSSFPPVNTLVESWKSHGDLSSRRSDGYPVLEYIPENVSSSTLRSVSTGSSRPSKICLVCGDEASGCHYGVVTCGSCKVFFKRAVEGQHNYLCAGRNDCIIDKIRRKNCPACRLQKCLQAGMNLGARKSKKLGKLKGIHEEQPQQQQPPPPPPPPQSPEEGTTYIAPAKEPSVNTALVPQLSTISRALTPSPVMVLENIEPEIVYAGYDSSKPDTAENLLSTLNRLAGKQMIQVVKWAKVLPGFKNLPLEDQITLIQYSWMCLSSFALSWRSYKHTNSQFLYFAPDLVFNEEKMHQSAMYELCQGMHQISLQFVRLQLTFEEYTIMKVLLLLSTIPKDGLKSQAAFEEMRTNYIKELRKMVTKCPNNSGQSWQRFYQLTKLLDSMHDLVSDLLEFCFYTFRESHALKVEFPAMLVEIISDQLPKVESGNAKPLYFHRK
Put plainly: Displacement of [3H]-aldosterone from human mineralocorticoid receptor expressed in HEK293 cells. The class given is cell-based. The essentials: as §1

The subject of test [6] is Rattus norvegicus. Put plainly: Antiinflammatory activity in po dosed Sprague-Dawley rat assessed as inhibition of carrageenan-induced IL-1beta secretion incubated for 2 hrs prior to carrageenan challenge measured after 5 hrs by ELISA. In kind it is functional. The essentials:
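Male Sprague-Dawley rats (n = 5/group) were dosed at t = 0, and carrageenan was injected into the rear footpad at 2 h. At 5 h the animals were euthanised and the hindpaws weighed to measure edema. Paw exudate was assayed for IL-1β by ELISA.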

The test system of test [7] is Rattus norvegicus. The experiment in a line: Antiinflammatory activity in po dosed Sprague-Dawley rat assessed as inhibition of carrageenan-induced paw edema incubated for 2 hrs prior to carrageenan challenge measured after 5 hrs […]. In kind it is functional. In general terms: The carrageenan paw model is a standard test of acute inflammation.
A short description of test [8]: Antiinflammatory activity in PMA-differentiated human U937 cells assessed as inhibition of LPS-induced TNFalpha production incubated for 60 mins prior to LPS challenge measured after 24 hrs. In kind it is functional, cell-based. The following applies: U-937. The procedure, abridged:
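U-937 cells (100 000/well) were differentiated with 20 nM PMA overnight at 37 °C, then refed with PMA-free medium. Cells were pretreated with compound for 60 min, then stimulated with LPS (stock 400 ng/mL) for 24 h at 37 °C. Secreted TNFα was measured by EIA/RIA. Ten-point half-log dilutions were used, each concentration in triplicate.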

In test [9] the test system is Rattus norvegicus. The experiment in a line: Antiinflammatory activity in Lewis rat collagen-induced arthritis model assessed as reduction in ankle diameter at 10 mg/kg, po administered for 15 days measured during compound dosing. In kind it is functional, organism-based. Set-up: dose 10 mg/kg. The essentials:
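Female Lewis rats received collagen injected at the tail base, and disease developed over 14 d. Responding rats (groups of n = 10) were then dosed orally once daily for the next 15 d. Ankle/paw diameter was measured throughout the live phase and summarised as AUC. Hindpaw histology was scored blind from 0 (normal) to 5 (vehicle-level). Statistics used Student's t test vs vehicle, p < 0.01.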

Calls of active or inactive are those of the source. No cut-off for these calls is given here.

For `CCOc1cccc2c1/C(=C(/CC)c1cccc(N(CC)S(C)(=O)=O)c1)c1ccccc1OC2`, in test [1], the Ki (usually the equilibrium dissociation constant of an inhibitor or competing ligand from its target) was over 100 nM.

`CS(=O)(=O)Nc1ccc(C=C2c3ccccc3CCc3ccccc32)cc1` displayed an inhibition constant (Ki) in test [1] of over 100 nM.

Regarding `CS(=O)(=O)Nc1ccccc1C=C1c2ccccc2CCc2ccccc21`, in [1], the Ki was over 100 nM.

Consider `CNS(=O)(=O)c1cccc(C=C2c3ccccc3CCc3ccccc32)c1`, for which, in test [1], the Ki is over 100 nM.

In turn, `Nc1cccc(C=C2c3ccccc3CCc3ccccc32)c1` displayed a Ki in test [1] of over 100 nM.

In test [2], `C[C@@H]1C[C@H]2[C@@H]3CCC4=CC(=O)C=C[C@]4(C)[C@@]3(F)[C@@H](O)C[C@]2(C)[C@@]1(O)C(=O)CO` [DEXAMETHASONE] gave a Ki of 561 nM. That is a sub-micromolar value.

In turn, `C(=C1c2ccccc2CCc2ccccc21)c1ccccc1` returned a Ki in test [1] of over 100 nM.

For the compound `C[C@]12C=CC(=O)C=C1CC[C@@H]1[C@@H]2[C@@H](O)C[C@@]2(C)[C@H]1CC[C@]2(O)C(=O)CO` [PREDNISOLONE], the IC50 (in general, the concentration that inhibits the measured activity by half) in test [3] stood at 7.26 nM; in test [8] it was 8.2 nM. Besides, in test [4], the Efficacy worked out at 114%. The compound also yielded a Ki in test [5] of 0.29 nM. For the same compound, the 50% effective dose (ED50) (commonly the dose at which the effect has come halfway, by size or by number of responders) in [6] was 0.31 mg/kg; in test [7], 7.6 mg/kg. The result in [9] was Active.
